APP 5'UTR act: activators of APP 5'UTR luciferase reporter, primary screen, SH-SY5Y cells; SH-SY5Y APP 5'UTR luciferase reporter, luminescence; zero percent = DMSO vehicle wells; activation, % at 2 µM; 190,000 tested, 1% active;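 active = activation above a set limit, based on mean plus 3 SD of controls, cut at about 140% in these data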
NF-kB neuron act: activators of NF-kB expression in neurons, primary screen, cell-based, HTS; human neuronal cells, NF-kB reporter expression; stronger effect = higher value; fold change at 12.5 µM; 190,000 tested, 1.6% active; AID 1239, 2008; in the data active = fold change above about 3.3
STAT1 act: STAT1 signaling activators, primary screen, cell-based, HTS, luciferase reporter | 200,000 tested, 2.6% active | NIH 3T3 STAT1-luciferase reporter, IFN-gamma, luminescence; 100% = IFN-gamma alone, no compound | activation (% of control), % at 5.5 µM;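 active = activation above the screen-wide mean activation plus 3 SD, cut at about 130% in these data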;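 note: raw ratio to IFN-gamma control signal so 100% means no change and 0% no light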
STAT3 blocker: IL-6 driven STAT3 reporter inhibitors, primary screen, U3A cells, luciferase, luminescence, MLSCN library. IL-6 STAT3-luciferase reporter; host cell line lacks STAT1. 190,000 tested, 0.89% active. inhibition, % at 5.5 µM. AID 862, 2007;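 active = inhibition above the mean inhibition across all screened compounds plus 3 SD, cut at about 44% in these data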;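 note: 0% = DMSO only wells and 100% = 100 µM nifuroxazide control wells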
STAT3 act: IL-6 driven STAT3 reporter potentiators, primary screen, U3A cells, luciferase, luminescence, MLSCN library | IL-6 STAT3-luciferase reporter; 100% = signal with IL-6 EC80 alone | activation (% of control), % at 5.6 µM | 190,000 tested, 0.91% active | AID 871, 2007;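 active = activation above the screen-wide mean of compound activation plus 3 SD, cut at about 130% in these data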;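 note: 0% = background luminescence of wells with medium and substrate only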
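Material: STAT1-lacking human U3A cells, STAT3 luciferase reporter | Benchmarks: IL-6-only wells as 100% reference | Probe or stimulus: IL-6 (33 ng/mL) | Timing: Compound 1 h, then IL-6 6 h at 37 °C | Detection: Luminescence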
STAT1 inh: STAT1 signaling inhibitors, primary screen, cell-based, HTS, luciferase reporter. inhibition, % at 5.5 µM. 200,000 tested, 0.35% active. NIH 3T3 STAT1-luciferase reporter, IFN-gamma, luminescence;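 active = inhibition above a set limit, the mean inhibition across all tested compounds plus 3 SD, cut at about 34% in these data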;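 note: 0% = IFN-gamma with DMSO and 100% = IFN-gamma with 300 µM nifuroxazide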
An asterisk follows results filed as active; . = no result given. The list is not random: actives were taken first. Their share in the collection is about 5.1%.

SMILES	APP 5'UTR act	NF-kB neuron act	STAT1 act	STAT3 blocker	STAT3 act	STAT1 inh
CC(=O)CSc1nnc2cc(C)c3ccccc3n12	1	1.4	104	10	93	-5
COc1ccc(/C(N)=N/OC(=O)c2ccc3c(c2)OCO3)cc1OC	44	2.1	116	-7	110	-18
O=C(CSc1nnc(-c2csc3c2CCCC3)o1)Nc1ccccc1	203*	3.4*	138*	4	104	-42
O=c1c2cc(-c3ccccc3)sc2nc2n1CCC2	187*	4.2*	139*	41	69	-47
CN(C)c1cccc(C(=O)N/N=C/c2ccccc2F)c1	139*	5*	36	89*	28	69*
COc1ccccc1Cn1nnc2c(=O)[nH]c(C3CCN(C(=O)c4ccc(C)cc4)CC3)nc21	-8	0.71	102	-8	110	-2
Cc1cccc(/C=C(\C(=O)C(=O)O)c2ccc3ccccc3n2)c1	25	1	148*	-20	124	-53
O=C(NNc1c2ccccc2nc2ccccc12)c1cccc(O)c1	2	0.3	97	7	94	3
COC(=O)c1ccc(OCC(=O)c2ccccc2)cc1	116	4.1*	139*	11	96	-42
COc1ccc2nc(/N=C(\N)NC(=O)C(C)(C)C)nc(C)c2c1	16	0.7	129*	-3	107	-32
CCc1ccc(/C=N/NC(=O)c2cc(-c3ccccc3OC)nc3ccccc23)s1	.	0.6	99	-29	122	1
O=C(N/N=C\c1ccccn1)c1ccccc1O	-16	1.1	107	21	84	-8
COc1ccc(-c2cc(C(=O)NCC(C)C)no2)cc1	26	5*	133*	6	94	-36
CCCCNC(=O)c1ccccc1NC(=O)CN(c1ccccc1)S(=O)(=O)N(C)C	8	1.2	94	3	99	7
Cc1occc1C(=O)N/N=C/C(Br)=C/c1ccccc1	155*	6.4*	148*	24	81	-54
Cc1cc(C(=O)NC2CCCC2)on1	-5	0.99	103	-1	101	-2
Cc1ccccc1NC(=O)c1ccc([N+](=O)[O-])o1	2	3.3*	100	11	94	-2
CCC(=O)Nc1ccc(OCc2nc3ccccc3s2)cc1	216*	4.2*	134*	-38	132	-36
CCOC(=O)c1sc(=NC(=O)c2cccs2)n(C)c1C	141*	5.4*	133*	-24	128	-36
O=C(Nc1ccccc1)c1ccc2c(c1)OCCO2	132	5.5*	146*	28	79	-50
O=C(COC(=O)c1cccnc1Cl)NCC1CCCO1 (stereo not drawn)	12	0.99	87	-2	101	14
CN1CCC(NC(=O)c2ccncc2)CC1	8	1.3	87	11	95	11
O=C(Nc1ccc(Cl)cc1)C1=Cc2ccccc2OC1	210*	9.2*	143*	10	95	-47
CNC(=O)c1ccsc1NC(=O)c1sc2ccccc2c1Cl	47	1.1	124	-4	103	-27
O=C(NC(=S)Nc1ccc(N2CCCCC2)cc1)c1ccco1	129	2.5	132*	20	88	-35
SMILES	APP 5'UTR act	NF-kB neuron act	STAT1 act	STAT3 blocker	STAT3 act	STAT1 inh
O=C(Nc1ccc(N2CCCCCC2)cc1)c1ccccc1Cl	107	4.7*	147*	-3	109	-53
O=C1C(C=NCc2cccnc2)=C(O)c2ccccc21	15	2.8	130*	1	103	-33
CC(/C=C1\SC(=S)N(CCCC(=O)Nc2ccc(C(=O)O)cc2)C1=O)=C\c1ccccc1	15	1.8	102	5	99	-3
CC(=O)Nc1ccc(NC(=O)CSc2nc3ccccc3o2)cc1	9	1.5	106	2	100	-7
CCOC(=O)c1cc(C(=O)Nc2cccc(C)c2)nn1C	130	6.8*	135*	-2	103	-40
Cc1sc(NC(=O)C2CCCCC2)c(C#N)c1-c1ccccc1	46	1.4	130*	-9	111	-33
COc1ccccc1-c1nc(-c2ccc(Br)cc2)no1	162*	4.7*	135*	-38	135*	-36
CCOC(=O)C(CC)(CC)C(=O)/C=C/c1cccc(Br)c1	-9	.	100	1	108	0
COc1cccc(C(=O)/C=C2\Sc3ccccc3N2C)c1	214*	1	150*	9	96	-59
Cc1cccnc1NCc1ccc(O)c2ncccc12	-6	8.6*	96	6	99	5
Cc1c(/C=C/C(=O)c2cccs2)cnn1C	11	2.3	104	6	98	-8
O=C(O)Cn1cc(/C=c2/sc3nc4ccccc4n3c2=O)c2ccccc21	65	1.8	131*	-10	110	-35
CCCCC(=O)Nc1sc2c(c1-c1nc3ccccc3s1)CCN(C(C)=O)C2	-9	0.84	93	12	94	8
O=C(CSc1nc(Nc2ccccc2)nc(N2CCOCC2)n1)Nc1ccccc1Cl	-12	6.7*	98	1	103	2
Cc1ccc2nc(-c3ccc(NC(=S)NCCC(C)C)cc3)sc2c1	134	.	127	18	90	-30
Cc1cc(/C=C(\C#N)C(=O)Nc2ccccc2)c(C)n1-c1cccnc1	83	1.5	133*	-14	110	-36
COC(=O)c1ccc(N=NNc2ccc(C(=O)OC)cc2)cc1	127	3.5*	148*	-9	106	-54
Cc1ccccc1N(CC(=O)Nc1ccc(F)cc1)S(C)(=O)=O	10	1.2	105	17	89	-4
O=c1[nH]c(SCc2ccccc2F)nc2ccccc12	-2	1.2	105	8	97	-7
Clc1ccccc1CSc1cc2c(nn1)-c1ccccc1CC2	58	3.7*	128	-8	112	-31
COCCn1c(C)cc(C(=O)CSc2nc3ccccc3c(=O)[nH]2)c1C	23	1.7	142*	-1	106	-46
COc1ccc(C2=NN(C(=O)CN3CCOCC3)C(c3nc4ccccc4[nH]3)C2)cc1 (stereo not drawn)	122	1.1	133*	-10	108	-35
Cc1cc(=O)oc(C)c1C(=O)NCCc1ccc(F)cc1	6	0.84	101	7	98	-1
Cc1ccc(C(=O)OCC(=O)c2c[nH]c3ccccc23)cc1	44	1.8	126	-34	133*	-29
O=C(CSCC(=O)OCn1nnc2ccccc2c1=O)Nc1ccc(Cl)cc1	8	1.4	94	6	98	6

Compound activity as filed in PubChem.
